{
  "source": "ChEMBL document CHEMBL1147256",
  "about": "“Antibacterial xanthones from the leaves of Garcinia nigrolineata” (2003)",
  "note": "Active and inactive are the calls of the source. The rule behind the calls is not given here.",
  "data": [
    {"tested_on": "Staphylococcus aureus", "experiment": "Antibacterial activity against methicillin-resistant Staphylococcus aureus at 16 ug/mL after 18 hrs by agar microdilution method", "format": "functional, organism-based", "values": [
      {"smiles": "CC(C)=CCc1c(O)c(CC=C(C)C)c2oc3c(O)cccc3c(=O)c2c1O", "Activity": "Active"}
    ]},
    {"tested_on": "Staphylococcus aureus", "experiment": "Antibacterial activity against methicillin-resistant Staphylococcus aureus after 18 hrs by agar microdilution method", "format": "functional", "method_in_brief": "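MRSA clinical isolate from Songklanakarin Hospital. Compounds were dissolved in DMSO, serially 2-fold diluted and mixed 1:100 into melted Mueller-Hinton agar, giving final concentrations of 128 to 0.03 μg/mL. Inoculum was spotted onto the agar and incubated at 35 °C for 18 h. MIC was the lowest concentration with no visible growth. Vancomycin was the positive control; DMSO-agar was the growth control.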", "units": {"MIC": "µg/mL"}, "values": [
      {"smiles": "CCOC(C)(C)CCc1c(O)cc2oc3c(O)ccc(CCC(C)(C)O)c3c(=O)c2c1O", "Activity": "inactive"},
      {"smiles": "CC(C)=CCc1ccc(O)c2oc3cc4c(c(O)c3c(=O)c12)C=CC(C)(C)O4", "Activity": "inactive"},
      {"smiles": "CC(C)=CCC/C(C)=C/CCC1(C)C=Cc2c(cc(O)c3c(=O)c4cccc(O)c4oc23)O1", "note": "(configuration not stated)", "Activity": "inactive"},
      {"smiles": "CC(C)(O)CCc1ccc(O)c2oc3cc4c(c(O)c3c(=O)c12)CCC(C)(C)O4", "Activity": "inactive"},
      {"smiles": "CC(C)=CCc1ccc(O)c2oc3cc4c(c(O)c3c(=O)c12)CCC(C)(C)O4", "Activity": "inactive"},
      {"smiles": "CC(C)=CCc1c2c(c3oc4c(O)cccc4c(=O)c3c1O)CCC(C)(C)O2", "Activity": "inactive"},
      {"smiles": "CC(C)(O)CCc1ccc(O)c2oc3cc4c(c(O)c3c(=O)c12)C=CC(C)(C)O4", "Activity": "inactive"},
      {"smiles": "CC(C)(O)CCc1c2c(c(O)c3c(=O)c4cccc(O)c4oc13)CCC(C)(C)O2", "Activity": "inactive"},
      {"smiles": "COC(C)(C)CCc1ccc(O)c2oc3cc(O)c(CC=C(C)C)c(O)c3c(=O)c12", "Activity": "inactive"},
      {"smiles": "CC(C)=CCc1c(O)cc2oc3c(O)ccc(CCC(C)(C)O)c3c(=O)c2c1O", "note": "[NIGROLINEAXANTHONE N]", "MIC": 4}
    ]},
    {"tested_on": "Staphylococcus aureus", "experiment": "Antibacterial activity against methicillin-resistant Staphylococcus aureus at 32 ug/mL after 18 hrs by agar microdilution method", "format": "functional, organism-based", "values": [
      {"smiles": "CC(C)=CCc1c2c(c3oc4c(O)cccc4c(=O)c3c1O)C=CC(C)(C)O2", "Activity": "Active"}
    ]}
  ]
}
